Laboratory results from ChEMBL document CHEMBL4130356, “Design, synthesis and 2D QSAR study of novel pyridine and quinolone hydrazone derivatives as potential antimicrobial and antitubercular agents” (Eur J Med Chem, 2017).
In brackets after ≈: the same amount, converted by molar mass. Activity calls are given as the source filed them. No cut-off for these calls is given here.

Key:
Aspergillus fumigatus [1] = assay: Antimicrobial activity against Aspergillus fumigatus RCMB 02568 after 48 hrs by serial dilution method; format: functional; conditions: RCMB 02568, 48 h
Method in brief: (§1)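 Serial twofold dilution in microtiter plates starting from a 100 mmol stock in DMSO; final concentrations 125 down to 0.12 […]. Incubated at 28°C and read on a microplate reader after 48 h. Amphotericin B was the reference. Run in triplicate, with the average taken. MIC was the lowest concentration inhibiting growth.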

WI-38 = assay: Cytotoxicity against human WI38 cells assessed as reduction in cell viability after 24 hrs by crystal violet staining-based colorimetric method; conditions: WI-38, 24 h
Method in brief: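 WI-38 cells were grown in DMEM with 10% FBS at 37°C and 5% CO2, then seeded at 1×10^4 cells/well. Serial twofold dilutions were added, three wells per concentration. Viability was read by crystal violet stain, solubilised in 30% acetic acid, at 490 nm. Run in triplicate. IC50 was estimated from dose-response plots.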

Candida albicans [2] = assay: Antimicrobial activity against Candida albicans RCMB 05036 after 48 hrs by serial dilution method; format: functional; conditions: RCMB 05036, 48 h; method in brief: as §1
Candida albicans [3] = assay: Antimicrobial activity against Candida albicans RCMB 05036 assessed as diameter of zone inhibition at 100 ug/ml after 48 hrs by agar well diffusion assay; format: functional; conditions: for zone of inhibition at 100 µg/mL: RCMB 05036, 48 h, read-out: DIZ
Method in brief: (§2)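 Agar well diffusion on malt agar plates seeded with the fungus, using 1 cm wells. Plates were held at 4°C for 1 h for diffusion, then incubated at 28°C. Inhibition zone diameters were measured at 48 h. Amphotericin B was the positive control. Run in triplicate, with the mean zone reported.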

Streptococcus pneumoniae [4] = assay: Antimicrobial activity against Streptococcus pneumoniae RCMB 010010 assessed as diameter of zone inhibition at 100 ug/ml after 24 hrs by agar well diffusion assay; format: functional; conditions: for zone of inhibition at 100 µg/mL: RCMB 010010, 24 h, read-out: DIZ
Method in brief: (§3)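 Agar well diffusion on nutrient agar plates seeded with the bacterium, using 1 cm wells. Plates were held at 4°C for 1 h for diffusion, then incubated at 37°C. Inhibition zone diameters were measured at 24 h. Ciprofloxacin was the positive control. Run in triplicate, with the mean zone reported.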

Staphylococcus aureus [5] = assay: Antimicrobial activity against Staphylococcus aureus RCMB 010028 assessed as diameter of zone inhibition at 100 ug/ml after 24 hrs by agar well diffusion assay; format: functional; conditions: for zone of inhibition at 100 µg/mL: RCMB 010028, 24 h, read-out: DIZ; method in brief: as §3
[6] = Selectivity index, ratio of IC50 for human WI38 cells to MIC for Mycobacterium tuberculosis RCMB 010126 clinical isolate; format: toxicity; conditions: read-out: Selectivity Index
Method in brief: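 WI-38 human lung fibroblasts grown in DMEM with 10% FBS at 37°C and 5% CO2, seeded at 1×10^4 cells/well, and exposed to serial two-fold dilutions in triplicate. Viability read by crystal violet stain at 490 nm. IC50 taken from dose-response plots. Ratio uses this IC50 against the MABA MIC for M. tuberculosis.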

[7] = tested on: Mycobacterium tuberculosis; assay: Antimycobacterial activity against Mycobacterium tuberculosis RCMB 010126 clinical isolate assessed as inhibition zone after 7 days by MABA; format: functional
Method in brief: (§4)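 Inoculum from fresh LJ culture resuspended in 7H9-S broth with casitone, glycerol and OADC, adjusted to McFarland No. 1 and diluted 1:20. Serial two-fold compound dilutions in 7H9-S; isoniazid reference. Incubated 7 days at 37°C in air, then Alamar blue added and incubated overnight. Percent inhibition = 1 − (test well/growth-control mean) × 100; MIC = lowest concentration preventing blue-to-pink change.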

Escherichia coli [8] = assay: Antimicrobial activity against Escherichia coli RCMB 010052 after 24 hrs by serial dilution method; format: functional; conditions: RCMB 010052, 24 h
Method in brief: as §1, with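 “37°C” for “28°C”, “24” for “48”, “Ciprofloxacin” for “Amphotericin B”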

Staphylococcus aureus [9] = assay: Antimicrobial activity against Staphylococcus aureus RCMB 010028 after 24 hrs by serial dilution method; format: functional; conditions: RCMB 010028, 24 h
Method in brief: as §1, with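 “37°C” for “28°C”, “24” for “48”, “Ciprofloxacin” for “Amphotericin B”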

Escherichia coli [10] = assay: Potency index, ratio of ciprofloxacin MIC to test compound MIC for Escherichia coli RCMB 010052; format: functional
Streptococcus pneumoniae [11] = assay: Potency index, ratio of ampicillin MIC to test compound MIC for Streptococcus pneumoniae RCMB 010010; format: functional
Aspergillus fumigatus [12] = assay: Antimicrobial activity against Aspergillus fumigatus RCMB 02568 assessed as diameter of zone inhibition at 100 ug/ml after 48 hrs by agar well diffusion assay; format: functional; conditions: for zone of inhibition at 100 µg/mL: RCMB 02568, 48 h, read-out: DIZ; method in brief: as §2
[13] = tested on: Mycobacterium tuberculosis; assay: Antimycobacterial activity against Mycobacterium tuberculosis RCMB 010126 clinical isolate after 7 days by MABA; format: functional; conditions: Mycobacterium tuberculosis, RCMB 010126, 168 h; method in brief: as §4
Pseudomonas aeruginosa [14] = conditions: RCMB 010043, 100 ug/ml
Escherichia coli [15] = assay: Antimicrobial activity against Escherichia coli RCMB 010052 assessed as diameter of zone inhibition at 100 ug/ml after 24 hrs by agar well diffusion assay; format: functional; conditions: for zone of inhibition at 100 µg/mL: RCMB 010052, 24 h, read-out: DIZ; method in brief: as §3
Streptococcus pneumoniae [16] = assay: Antimicrobial activity against Streptococcus pneumoniae RCMB 010010 after 24 hrs by serial dilution method; format: functional; conditions: RCMB 010010, 24 h
Method in brief: as §1, with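 “37°C” for “28°C”, “24” for “48”, “Ciprofloxacin” for “Amphotericin B”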

Pseudomonas aeruginosa [17] = conditions: RCMB 010043

SMILES	MIC (Aspergillus fumigatus [1]) [µg/mL]	IC50 (WI-38) [µg/mL]	MIC (Candida albicans [2]) [µg/mL]	zone of inhibition at 100 µg/mL (Candida albicans [3]) [mm]	zone of inhibition at 100 µg/mL (Streptococcus pneumoniae [4]) [mm]	zone of inhibition at 100 µg/mL (Staphylococcus aureus [5]) [mm]	selectivity ratio [6]	inhibition zone (IZ) [7] [mm]	MIC (Escherichia coli [8]) [µg/mL]	MIC (Staphylococcus aureus [9]) [µg/mL]	zone of inhibition at 100 µg/mL (Aspergillus fumigatus [12]) [mm]	MIC [13] [µg/mL]	DIZ (Pseudomonas aeruginosa [14])	zone of inhibition at 100 µg/mL (Escherichia coli [15]) [mm]	MIC (Streptococcus pneumoniae [16]) [µg/mL]	MIC (Pseudomonas aeruginosa [17])	other results
COc1ccc(OC)c(/C=N/NC(=O)c2ccc(-c3ccc(Cl)cc3)nc2C)c1	0.98 (≈ 2.39 µM)	500 (≈ 1220 µM)	0.98 (≈ 2.39 µM)	22.5	24.3	22.3	1280	85.32	0.49 (≈ 1.2 µM)	0.98 (≈ 2.39 µM)	24.3	0.39 (≈ 0.952 µM)	inactive	24.3	0.49 (≈ 1.2 µM)	inactive	Ratio (Escherichia coli [10]): 2; Ratio (Streptococcus pneumoniae [11]): 2
COc1ccc(/C=N/NC(=O)c2ccc(-c3cccc(Cl)c3)nc2C)cc1	1.95 (≈ 5.13 µM)	500 (≈ 1320 µM)	7.81 (≈ 20.6 µM)	18.2	20.9	19.6	321	60.42	3.9 (≈ 10.3 µM)	3.9 (≈ 10.3 µM)	20.6	1.56 (≈ 4.11 µM)	inactive	20.3	3.9 (≈ 10.3 µM)	inactive	–
COc1ccc(/C=N/NC(=O)c2ccc(-c3ccc(Cl)cc3)nc2C)cc1	1.95 (≈ 5.13 µM)	500 (≈ 1320 µM)	3.9 (≈ 10.3 µM)	19.2	21.3	20.1	641	70.34	1.95 (≈ 5.13 µM)	3.9 (≈ 10.3 µM)	20.9	0.78 (≈ 2.05 µM)	inactive	20.9	1.95 (≈ 5.13 µM)	inactive	–
COc1ccc(OC)c(/C=N/NC(=O)c2ccc(-c3cccc(Cl)c3)nc2C)c1	0.98 (≈ 2.39 µM)	188 (≈ 459 µM)	1.95 (≈ 4.76 µM)	21.2	22.5	21.3	482	82.35	0.98 (≈ 2.39 µM)	1.95 (≈ 4.76 µM)	22.6	0.39 (≈ 0.952 µM)	inactive	22.3	0.98 (≈ 2.39 µM)	inactive	–
COc1cc(/C=N/NC(=O)c2ccc(-c3ccc(Cl)cc3)nc2C)cc(OC)c1OC	0.98 (≈ 2.23 µM)	41.1 (≈ 93.4 µM)	1.95 (≈ 4.43 µM)	20.4	21.3	23.4	52.7	68.42	1.95 (≈ 4.43 µM)	0.98 (≈ 2.23 µM)	21.8	0.78 (≈ 1.77 µM)	inactive	21.3	1.95 (≈ 4.43 µM)	inactive	–
COc1ccc(/C=N/NC(=O)c2ccc(-c3ccc(Cl)cc3)nc2C)cc1OC	–	443 (≈ 1080 µM)	–	–	–	–	284	61.32	–	–	–	1.56 (≈ 3.81 µM)	inactive	–	–	–	diameter of the inhibition zone (DIZ) (Candida albicans [3]): inactive; diameter of the inhibition zone (DIZ) (Streptococcus pneumoniae [4]): inactive; diameter of the inhibition zone (DIZ) (Staphylococcus aureus [5]): inactive; diameter of the inhibition zone (DIZ) (Aspergillus fumigatus [12]): inactive; diameter of the inhibition zone (DIZ) (Escherichia coli [15]): inactive
